How the values were obtained:
Escherichia coli [1] = assay: Binding affinity to Escherichia coli DXR by isothermal titration […] assay in presence of 2 mM NADPH and 150 mM NaCl at 279 K and pH 7.6 and Mg2+
In short: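 Isothermal titration calorimetry of inhibitor titrated into E. coli DXR at 279 K, pH 7.6, with 2 mM NADPH, 150 mM NaCl and Mg2+. Ka and ΔH come from fitted titration curves, with ΔG and ΔS derived from them. Kd is taken as the inverse of Ka.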

[2] = Inhibition of His6-tagged Plasmodium falciparum DXR expressed in Escherichia coli M15 using DXP as substrate preincubated for 5 mins
[3] = Inhibition of Escherichia coli DXR using DXP as substrate preincubated for 5 mins
[4] = tested on: Mycobacterium tuberculosis; assay: Binding affinity to Mycobacterium tuberculosis DXR by isothermal titration […] assay in presence of 2 mM NADPH and 150 mM NaCl at 279 K and pH 7.6
[5] = Inhibition of Mycobacterium tuberculosis DXR using DXP as substrate preincubated for 5 mins
Plasmodium falciparum = assay: Binding affinity to His6-tagged Plasmodium falciparum DXR expressed in Escherichia coli M15 by isothermal titration […] assay in presence of 2 mM NADPH and 150 mM NaCl at 279 K and pH 7.6
In short: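 PfDXR gene cloned into pQE30, expressed in E. coli M15, and purified as His6-tagged protein. ITC run at 279 K, pH 7.6, with 2 mM Mn2+ and 2 mM NADPH. Ka and ΔH come from curve fitting, with Kd as the inverse of Ka.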

Escherichia coli [6] = assay: Binding affinity to Escherichia coli DXR by isothermal titration […] assay in presence of 2 mM NADPH and 150 mM NaCl at 279 K and pH 7.6
In short: (§1)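 Isothermal titration calorimetry of inhibitor binding to E. coli DXR, run at 279 K with 2 mM NADPH and 150 mM NaCl. Titrations were done with Mg2+ or Mn2+ present, or with no divalent metal ion. Fitted curves gave ΔH and Ka, with ΔG and ΔS derived from them. Kd was taken as the inverse of Ka.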

Escherichia coli [7] = assay: Binding affinity to Escherichia coli DXR by isothermal titration […] assay in presence of 2 mM NADPH and 150 mM NaCl at 279 K and pH 8.5; in short: as §1
Escherichia coli [8] = assay: Binding affinity to Escherichia coli DXR by isothermal titration […] assay in presence of 2 mM NADPH and 150 mM NaCl at 279 K and pH 7.6 and Mn2+
In short: (§2)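 Heat of inhibitor binding to E. coli DXR (EcDXR) was measured by isothermal titration calorimetry and fitted to binding curves. The fit gave the association constant Ka (M–1) and ΔH, with ΔG and ΔS also reported. Kd was taken as the inverse of Ka. The divalent metal ion (Mg2+ or Mn2+) was included in the titration.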

Escherichia coli [9] = assay: Binding affinity to Escherichia coli DXR by isothermal titration […] assay in presence of 2 mM NADPH and 150 mM NaCl at 279 K and pH 8.5 and Mg2+; in short: as §2

Row | SMILES | Ka (Escherichia coli [1]) | Ki [2] [nM] | Ki [3] [nM] | Ka [4] | Ki [5] [nM] | Ka (Plasmodium falciparum) | Ka (Escherichia coli [6]) [×10⁵ /M] | Ka (Escherichia coli [7]) [×10⁵ /M] | Ka (Escherichia coli [8]) [×10⁶ /M] | Ka (Escherichia coli [9]) [×10⁶ /M]
1 | O=P(O)(O)Cc1ccc(-c2ccccc2)cn1 | 4.83 ×10⁵ /M | 1100 | 420 | 4.44 ×10⁵ /M | 3200 | 4.67 ×10⁵ /M | – | – | – | –
2 | O=CN(O)CCC(c1ccc(Cl)c(Cl)c1)P(=O)(O)O (centres undefined) | 3.03 ×10⁶ /M | 15 | 58 | 2.08 ×10⁶ /M | 1200 | 3.13 ×10⁶ /M | – | – | – | –
3 | O=c1ccc(-c2ccccc2)cn1O [1-HYDROXY-5-PHENYLPYRIDIN-2(1H)-ONE] | 1.72 ×10⁵ /M | 14600 | 700 | 3.42 ×10⁵ /M | 21800 | 2.69 ×10⁵ /M | 2.87 | 2.55 | – | –
4 | O=CN(O)CCCP(=O)(O)O [FOSMIDOMYCIN] | 6.67 ×10⁶ /M | – | – | 3.45 ×10⁶ /M | – | 1.28 ×10⁷ /M | – | – | 7.35 | 5.6
5 | CC(=O)N(O)CCCP(=O)(O)O [FR-900098] | 7.14 ×10⁶ /M | 11 | 19 | 1.79 ×10⁶ /M | 130 | 1.28 ×10⁷ /M | – | – | – | –
6 | O=P(O)(O)Cc1ccccn1 [PYRIDIN-2-YLMETHYLPHOSPHONIC ACID] | 4.93 ×10⁵ /M | 3300 | 2300 | 6.29 ×10⁵ /M | 1600 | 8.77 ×10⁵ /M | 4.31 | 4.89 | – | –

From ChEMBL document CHEMBL2062505, “Thermodynamic Investigation of Inhibitor Binding to 1-Deoxy-D-Xylulose-5-Phosphate Reductoisomerase” (ACS Med Chem Lett, 2012)
